ChEMBL document CHEMBL4334447, “Discovery of 4-Aminoquinoline-3-carboxamide Derivatives as Potent Reversible Bruton's Tyrosine Kinase Inhibitors for the Treatment of Rheumatoid Arthritis” (J Med Chem, 2019)
Calls of active or inactive are those of the source. No cut-off for these calls is given here.

What was measured:
[1] = Volume of distribution in Sprague-Dawley rat at 2 mg/kg, iv or 5 mg/kg, po by LC-MS/MS analysis; type: ADME, organism-based; conditions: in vivo
Outline: (§1)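 Male Sprague-Dawley rats (187-205 g, n=6 per route). IV group: 2 mg/kg by tail vein in 10% DMSO/90% PEG400, fed animals. Oral group: 5 mg/kg as a 0.5% methylcellulose suspension, fasted animals. Jugular cannula blood taken pre-dose and from 0.033 h (iv only) to 24 h. Plasma stored at -20 °C and analysed by LC-MS/MS.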

[2] = Stability in Sprague-Dawley rat plasma assessed as parent compound remaining at 1 uM measured after 2 hrs by LC-MS/MS analysis; type: ADME, cell-free; conditions: read-out: Stability
Outline: (§2)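 Compound at 1 µM initial concentration incubated 2 h at 37 °C in plasma. Quenched with 10 volumes of methanol containing internal standard, then centrifuged. Supernatant diluted with an equal volume of water and analysed by LC-MS/MS. Read-out is % parent remaining. Mean of three separate assays run in triplicate.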

[3] = Oral bioavailability in Sprague-Dawley rat at 5 mg/kg by LC-MS/MS analysis; type: ADME, organism-based; conditions: in vivo; outline: as §1
[4] = Stability in monkey plasma assessed as parent compound remaining at 1 uM measured after 2 hrs by LC-MS/MS analysis; type: ADME, cell-free, Macaca mulatta; conditions: rhesus monkey, read-out: Stability; outline: as §2
Homo sapiens [5] = species: Homo sapiens; assay: Selectivity ratio of IC50 for human full-length recombinant YES to IC50 for inhibition of FAM-labeled peptide binding to full-length human N-terminal GST-tagged BTK (2 to 659 residues) expressed in baculovirus infected Sf21 insect cells
Outline: (§3)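 Ratio of kinase IC50 to BTK IC50. BTK measured by off-chip mobility shift: compound preincubated 10 min with BTK in 50 mM HEPES pH 7.5, 0.01% Brij-35, then FAM-labelled peptide and ATP added, 28 °C. Stopped with EDTA buffer; percent conversion fitted for IC50. Each panel kinase assayed in triplicate.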

Homo sapiens [6] = species: Homo sapiens; assay: Selectivity ratio of IC50 for recombinant full-length human SRC to IC50 for inhibition of FAM-labeled peptide binding to full-length human N-terminal GST-tagged BTK (2 to 659 residues) expressed in baculovirus infected Sf21 insect cells; outline: as §3
Homo sapiens [7] = species: Homo sapiens; assay: Selectivity ratio of IC50 for recombinant human ITK (352 to 617 residues) to IC50 for inhibition of FAM-labeled peptide binding to full-length human N-terminal GST-tagged BTK (2 to 659 residues) expressed in baculovirus infected Sf21 insect cells; outline: as §3
[8] = molecular target: Tyrosine-protein kinase Fyn (Homo sapiens, UniProt P06241); assay: Inhibition of human full-length recombinant FYN using KVEKIGEGTYGVVYK as substrate measured after 40 mins in presence of [gamma-33P]-ATP by scintillation counting analysis
Tyrosine-protein kinase Fyn, sequence (P06241 whole entry): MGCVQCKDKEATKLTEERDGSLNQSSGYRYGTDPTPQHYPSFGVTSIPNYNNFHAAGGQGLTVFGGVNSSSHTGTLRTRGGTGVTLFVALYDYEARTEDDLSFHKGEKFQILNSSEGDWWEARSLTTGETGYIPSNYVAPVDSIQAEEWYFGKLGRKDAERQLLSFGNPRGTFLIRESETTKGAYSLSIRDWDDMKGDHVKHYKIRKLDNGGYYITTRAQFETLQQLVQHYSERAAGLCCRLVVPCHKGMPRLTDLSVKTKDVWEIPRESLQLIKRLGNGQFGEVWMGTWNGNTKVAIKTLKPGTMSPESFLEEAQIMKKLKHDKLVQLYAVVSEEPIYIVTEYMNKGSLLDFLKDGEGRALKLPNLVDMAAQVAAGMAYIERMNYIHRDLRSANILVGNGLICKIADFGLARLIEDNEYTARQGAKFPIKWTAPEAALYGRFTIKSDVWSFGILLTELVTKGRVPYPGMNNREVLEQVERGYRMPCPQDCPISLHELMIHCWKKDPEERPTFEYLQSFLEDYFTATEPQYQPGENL
Outline: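 Started with Mg/ATP; 40 min at room temperature. Stopped with 0.5% phosphoric acid, spotted onto P30 filtermat, washed, scintillation counted. Mean of ≥3 assays in triplicate.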

[9] = Inhibition of recombinant mouse full-length BLK V421E mutant using poly(Glu, Tyr) 4:1 as substrate measured after 40 mins in presence of [gamma33P]ATP by scintillation counting analysis
Outline: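 Radiometric assay with BLK in 50 mM Tris pH 7.5, 0.1 mM EGTA, 0.1 mM Na3VO4, 0.1% mercaptoethanol, 0.1 mg/mL poly(Glu,Tyr) 4:1, 10 mM Mg acetate and [γ-33P]-ATP. Started with Mg/ATP at room temperature; 40 min. Stopped with 0.5% phosphoric acid, filtermat-spotted, washed, scintillation counted. Mean of ≥3 assays in triplicate.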

Mus musculus = assay: Antiarthritic activity in complete freund's adjuvant-induced DBA/1 mouse arthritis model assessed as reduction in paw volume at 10 mg/kg, po qd administered starting from 29 day post-CFA challenge and measured on day 29, 33, 36, 40 and 43 by caliper method; type: functional, organism-based
Outline: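 Male DBA/1 mice (18-20 g, 4-6 weeks) immunized intradermally at the tail base with bovine type II collagen in CFA on day 0, then challenged with collagen II in IFA on day 20. Randomized on day 29 and dosed orally once daily (n=6 per group) with vehicle as control. Paw thickness measured by caliper on days 29, 33, 36, 40 and 43. Mean ± SEM; Dunnett's test vs vehicle.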

[10] = molecular target: Tyrosine-protein kinase BTK (Homo sapiens, UniProt Q06187, C481S); assay: biochemical
Tyrosine-protein kinase BTK (Homo sapiens, UniProt Q06187, C481S), sequence (Q06187 whole entry C481S, the tested form may be a part): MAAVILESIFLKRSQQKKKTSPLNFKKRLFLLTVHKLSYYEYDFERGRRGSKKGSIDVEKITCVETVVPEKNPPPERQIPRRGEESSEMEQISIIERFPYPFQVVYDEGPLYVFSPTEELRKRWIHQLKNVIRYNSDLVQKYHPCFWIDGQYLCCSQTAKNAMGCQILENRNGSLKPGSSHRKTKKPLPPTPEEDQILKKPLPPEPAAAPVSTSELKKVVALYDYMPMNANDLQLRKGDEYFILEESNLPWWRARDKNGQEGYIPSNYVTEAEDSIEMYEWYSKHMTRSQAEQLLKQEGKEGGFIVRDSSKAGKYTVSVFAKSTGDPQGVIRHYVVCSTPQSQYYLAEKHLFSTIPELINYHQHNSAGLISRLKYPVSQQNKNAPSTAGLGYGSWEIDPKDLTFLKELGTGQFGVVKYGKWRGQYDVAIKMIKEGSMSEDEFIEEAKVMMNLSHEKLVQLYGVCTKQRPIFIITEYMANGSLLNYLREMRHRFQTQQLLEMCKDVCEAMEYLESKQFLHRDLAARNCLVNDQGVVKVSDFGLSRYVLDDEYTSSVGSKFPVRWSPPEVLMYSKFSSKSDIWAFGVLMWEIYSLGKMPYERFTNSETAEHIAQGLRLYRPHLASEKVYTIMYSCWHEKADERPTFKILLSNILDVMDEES

[11] = molecular target: Tyrosine-protein kinase BTK (Homo sapiens, UniProt Q06187); assay: Reversible inhibition of FAM-labeled peptide binding to full-length human N-terminal GST-tagged BTK (2 to 659 residues) expressed in baculovirus infected Sf21 insect cells at preincubated for 10 mins followed by FAM-labeled peptide addition and measured by off-chip mobility shift assay
Tyrosine-protein kinase BTK (Homo sapiens, UniProt Q06187), sequence (Q06187 whole entry, the tested form may be a part): as the sequence (Q06187 whole entry C481S, the tested form may be a part) above, with S481C counted along it

[12] = Stability in human plasma assessed as parent compound remaining at 1 uM measured after 2 hrs by LC-MS/MS analysis; type: ADME, cell-free; conditions: read-out: Stability; outline: as §2
Homo sapiens [13] = species: Homo sapiens; assay: Selectivity ratio of IC50 for recombinant human N-terminal GST-fused TEC catalytic domain (359 to 631 residues) expressed in baculovirus expression system to IC50 for inhibition of FAM-labeled peptide binding to full-length human N-terminal GST-tagged BTK (2 to 659 residues) expressed in baculovirus infected Sf21 insect cells; outline: as §3
[14] = Stability in Beagle dog plasma assessed as parent compound remaining at 1 uM measured after 2 hrs by LC-MS/MS analysis; type: ADME, cell-free, Canis lupus familiaris; conditions: read-out: Stability; outline: as §2

Compound: COc1cc2cn[nH]c2cc1-c1ccc(F)c2c(N)c(C(N)=O)cnc12
- Vd [1]: 2.1 L/kg
- remaining at 2 h, 1 µM [2]: 96%
- bioavailability [3]: 25%
- remaining at 2 h, 1 µM [4]: 88%
- Ratio IC50 (Homo sapiens [5]): > 1000
- Ratio IC50 (Homo sapiens [6]): 170
- Ratio IC50 (Homo sapiens [7]): 58
- IC50 [8]: 165 nM
- IC50 [9]: 150 nM
- Activity (Mus musculus): Active
- IC50 [10]: 39 nM
- IC50 [11]: 5.3 nM
- remaining at 2 h, 1 µM [12]: 93%
- Ratio IC50 (Homo sapiens [13]): 43
- remaining at 2 h, 1 µM [14]: 88%
